# S100A4 MyoIIA: S100A4-myosin IIA interaction inhibition; P26447; S100A4/TAMRA-MyoIIA peptide fluorescence polarization; inhibition, % at 10.7 µM; actives 0.14% (n = 360,000);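 active = mean inhibition of at least 70% across replicates, with every replicate also reaching that level; inconclusive = mean inhibition reaches 70% but some replicates fall short; inactive = mean inhibition below 70%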
# Target sequence (P26447 whole entry, looked up): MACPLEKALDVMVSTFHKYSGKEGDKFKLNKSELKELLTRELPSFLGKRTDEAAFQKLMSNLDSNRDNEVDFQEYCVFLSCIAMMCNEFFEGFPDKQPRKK
#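 Material: S100A4 monomer protein / Buffer or medium: 50 mM HEPES pH 7.2, 10 mM CaCl2, 100 mM KCl / Times: 5 min incubation before reading / Benchmarks: neutral control DMSO, positive control TFP / Reagent: labelled myosin peptide probe, 5 nM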
# SIRT5 block: sirtuin-5 (human) deacylase inhibition | actives 1.1% (n = 330,000) | Q9NXA8 | Purified SirT5, succinyl-peptide AMC, trypsin-coupled fluorescence | inhibition, % at 15 µM; in the data active = inhibition above about 15%; inconclusive = no clear call, values can overlap the other calls
# Target sequence (Q9NXA8 whole entry, looked up): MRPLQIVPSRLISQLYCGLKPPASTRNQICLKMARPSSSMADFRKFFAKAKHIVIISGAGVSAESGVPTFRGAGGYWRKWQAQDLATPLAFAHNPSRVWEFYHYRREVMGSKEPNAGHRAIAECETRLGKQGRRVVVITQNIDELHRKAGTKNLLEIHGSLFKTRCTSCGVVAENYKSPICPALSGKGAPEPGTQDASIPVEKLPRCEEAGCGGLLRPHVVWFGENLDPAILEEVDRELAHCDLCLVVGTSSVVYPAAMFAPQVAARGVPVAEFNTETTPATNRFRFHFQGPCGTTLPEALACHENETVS
# PGC1a acetyl inh: PGC1a acetylation modulation, inhibitor mode; U2OS PGC1a acetylation, AlphaScreen anti-acetyl-lysine; with virally co-expressed GCN5 acetyltransferase; inhibition, % at 15.6 µM; actives 0.17% (n = 350,000); AID 651687;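 active = every replicate shows inhibition of at least 40%; inconclusive = mean inhibition at least 40% but some replicate below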;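 note: 0% = neutral control wells and 100% = positive control wells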
# DENV2 CPE rescue: DENV2-induced cell death inhibition. DENV2-infected cells, cytopathic effect rescue, plate reader. actives 1.7% (n = 350,000). CPE inhibition, % at 9.99 µM; in the data active = CPE inhibition above about 20%, passing the limit was not always enough; inconclusive = no clear call, values can overlap the other calls; tested in BHK-21 cells;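 note: 0% = median of neutral control wells and 100% = median of positive control wells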
# C2C12 statin: protects C2C12 myotubes from simvastatin toxicity; ATP luminescence, 48 h; scaled: DMSO 0, geranylgeraniol control 100; rescue of ATP level, % at 7.49 µM; actives 0.78% (n = 330,000);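 active = mean ATP rescue above about 67%, or every replicate alone reaching that limit, limit read from the data, passing the limit was not always enough; inconclusive = no clear call, values can overlap the other calls; inactive = mean under the limit and some replicate under it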;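 note: myotubes were challenged with 10 µM simvastatin during compound exposure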
# Active calls of the source: *; ? = inconclusive; . = no result given. The list is not random: actives were taken first. Their share in the collection is about 2.9%.
SMILES,S100A4 MyoIIA,SIRT5 block,PGC1a acetyl inh,DENV2 CPE rescue,C2C12 statin
COc1ccc(-c2nc(-c3cccc(C)c3)no2)cc1OC,-3.8,17.0*,4.1,-5.0,3.0
COc1cccc(NC(=O)CN(C)CC(=O)NCc2ccco2)c1,-4.2,16.9*,.,-0.7,0.8
Cc1ccc(S(=O)(=O)N(C)C[C@@H]2OCCCC[C@@H](C)Oc3ccc(NS(=O)(=O)c4ccccc4)cc3C(=O)N([C@@H](C)CO)C[C@H]2C)cc1,-2.6,18.6*,-4.3,3.1,-5.1
COC(=O)C[C@H]1CC[C@@H]2[C@@H](COc3ccc(NS(C)(=O)=O)cc3C(=O)N2C)O1,.,.,-12.4,-2.8,-21.5
N#C/C(=C/c1ccc(OCc2ccc(C(=O)O)cc2)c(Br)c1)c1cccc(F)c1,-25.5,-2.8,96.1*,0.5,9.7
COc1ccc(CCNC2CCN(C)CC2)cc1OC,.,.,2.7,.,111.6*
Cc1ccc(S(=O)(=O)Nc2ccc3c(c2)CC(=O)N([C@H](C)CO)C[C@H](C)[C@H](CN(C)Cc2ccc(-c4ccccc4)cc2)O3)cc1,-6.9,3.0,-10.7,-5.5,9.6
C[C@@H]1CCCCO[C@@H](CN(C)C(=O)Cc2ccccc2)[C@@H](C)CN([C@H](C)CO)C(=O)c2cc(NS(=O)(=O)c3ccc(F)cc3)ccc2O1,-38.1,2.4,7.1,-8.7,.
COc1ccc(CN(C)C[C@H]2Oc3ccc(NS(=O)(=O)c4ccc(Cl)cc4)cc3CC(=O)N([C@@H](C)CO)C[C@@H]2C)cc1,-12.6,26.7*,-4.0,24.5*,86.0*
CCC(=O)N1C[C@@H](C)[C@@H](OC)CN(C)C(=O)c2cc(NC(=O)NC3CCCC3)ccc2OC[C@H]1C,3.1,.,2.5,-4.3,.
O=C1C[C@@](C(=O)NCCN2CCOCC2)(c2ccc([N+](=O)[O-])cc2)[C@@H](c2ccc(CO)cc2I)N1CC12CC3CC(CC(C3)C1)C2,11.4,-17.1,26.5,-2.9,.
COC(=O)c1ccccc1NC(=O)c1cc2ccccc2o1,-4.5,-3.7,2.0,1.0,0.9
C[C@H](CO)N1C[C@H](C)[C@@H](CN(C)Cc2cccc(C(=O)O)c2)Oc2ncc(/C=C/c3ccccc3)cc2C1=O,-0.8,-0.5,-7.1,-4.2,-5.1
CC1=C(C#N)c2nc(N)c(C#N)c(C)c2/C1=C\c1ccc(-c2ccccc2C(=O)O)o1,-2.9,25.3*,23.5,-4.3,.
O=C(NC1CC1)C1CCN(C2CCN(Cc3ccccc3C(F)(F)F)CC2)CC1,0.3,1.7,-12.7,-0.4,82.7*
O=S(=O)(N[C@@H]1CC[C@H](CCNS(=O)(=O)c2ccccc2Cl)O[C@@H]1CO)c1ccccc1,-4.1,0.8,-2.7,3.0,-2.1
CCc1cc2c(cc3c(=O)n(CC(=O)NCCCN4CC(C)CC(C)C4)ncn32)s1 (centres undefined),-2.6,0.1,.,64.0*,-26.5
Cc1ccc2nc(SCC(=O)Nc3ccc(F)cc3F)[nH]c2c1,.,.,-13.0,.,-4.4
Cc1ccc(S(=O)(=O)N(C)C[C@H]2OCCCC[C@H](C)Oc3ccc(NS(=O)(=O)c4ccc(Cl)cc4)cc3C(=O)N([C@H](C)CO)C[C@H]2C)cc1,-1.9,25.9*,-8.0,-2.2,19.2
COC(=O)C1=C(C)N(Cc2ccc(Cl)cc2)C(=S)NC1c1ccc(Br)cc1 (centres undefined),-3.9,-4.0,.,25.4*,.
COc1cccc(C(=O)Nc2ccc3c(c2)C(=O)N(C)C[C@H](OC)[C@@H](C)CN(C(C)=O)[C@@H](C)CO3)c1,5.0,-2.7,19.1,-11.1,5.0
O=C(C[C@@H]1CC[C@H]2[C@@H](COC[C@H](O)CN2S(=O)(=O)c2ccccc2F)O1)NCc1ccccc1F,10.6,-2.5,3.6,-2.4,-3.6
CCOC(=O)C(=O)/C(=C\N(C)C)c1onc(-c2c(Cl)cccc2Cl)c1C(=O)OC,.,.,10.4,.,84.8*
N#Cc1c(SCC(=O)Nc2nc3ccc(Br)cc3s2)sc2c(O)cc(=O)[nH]c12,-11.7,10.9,1.8,-4.0,.
Cc1cccn2c(=O)c3cc(C(=O)NCCC4=CCCCC4)n(C)c3nc12,0.1,0.9,-1.4,-3.0,127.3*
SMILES,S100A4 MyoIIA,SIRT5 block,PGC1a acetyl inh,DENV2 CPE rescue,C2C12 statin
O=C(NNc1ccccc1)C(CCO)C(=O)NNc1ccccc1,-2.1,111.9*,3.6,2.2,.
COCCN(C[C@H]1[C@H](c2ccccc2)[C@@H](CO)N1C(C)=O)C(=O)c1ccncc1,3.3,0.9,10.5,26.3*,-2.7
C[C@H]1CN([C@@H](C)CO)S(=O)(=O)c2ccc(-c3cccc(F)c3)cc2O[C@@H]1CN(C)S(=O)(=O)c1ccc(F)cc1,-11.9,18.2*,-17.4,4.1,?
COc1ccc2c3c([nH]c2c1)[C@@H](CO)N(Cc1ccccc1Cl)CC31CN(C(=O)C2CC2)C1,3.2,-2.4,9.9,23.2*,.
C[C@@H]1CN([C@@H](C)CO)C(=O)c2cccc(NS(=O)(=O)c3cn(C)cn3)c2O[C@@H]1CN(C)Cc1ccc(C(F)(F)F)cc1,39.4,0.6,7.2,21.9*,-6.6
N#Cc1c(SCC(=O)Nc2nc3ccccc3s2)sc2c(O)cc(=O)[nH]c12,15.5,11.9,-0.1,7.0,13.9
O=C(Nc1ccc(Cl)cc1)N1C[C@@H]2[C@H](c3ccccc31)[C@@H](CO)N2CC1CCCCC1,-11.9,0.7,-25.2,-0.5,-77.6
CC1(OC(=O)CCc2ccccc2)C(=O)C=C2C=C(c3ccc(C#N)cc3)N(c3ccccc3)C=C2C1=O (centres undefined),-4.6,.,-7.7,41.2*,0.5
Cc1ccc(S(=O)(=O)Nc2ccc3c(c2)C(=O)N([C@@H](C)CO)C[C@H](C)[C@@H](CN(C)C(=O)Nc2ccc(C(F)(F)F)cc2)OCCCC[C@@H](C)O3)cc1,-0.9,18.1*,-8.8,-2.0,.
COC(=O)C1=C(C(=O)OC)C(c2ccccc2O)c2sc(=O)[nH]c2S1 (centres undefined),-4.1,16.2*,.,6.9,.
COC(=O)CCc1c[nH]c2ccc([N+](=O)[O-])cc12,10.7,1.3,5.4,-4.4,-3.5
CCC(=O)N1C[C@@H](C)[C@H](OC)CN(C)C(=O)c2cc(NC(=O)Nc3cccc(F)c3)ccc2OC[C@@H]1C,23.6,15.3*,4.9,-5.6,-12.1
C[C@@H]1CCCCO[C@H](CN(C)C(=O)Cc2ccccc2)[C@H](C)CN([C@@H](C)CO)C(=O)c2cc(NC(=O)Nc3ccc(C(F)(F)F)cc3)ccc2O1,6.6,-1.4,.,44.2*,-77.4
C[C@@H]1CN([C@@H](C)CO)C(=O)c2cccc(NC(=O)Nc3ccc(C(F)(F)F)cc3)c2O[C@@H]1CN(C)CC1CCCCC1,4.5,4.4,-6.7,-5.9,-137.6

# Source: PubChem BioAssay (Broad Institute)
